NS3 helicase inh – HCV NS3 helicase inhibition | NS3 helicase DNA unwinding, Cy5 molecular beacon fluorescence | inhibition, % at 10.9 µM | 290,000 compounds, 0.56% hits;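 active = inhibition above the mean of all tested compounds plus 3 SD, set per campaign, cut at about 35% in these data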;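 note: 0% = DMSO wells and 100% = thioflavine S control wells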
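Control set: DMSO versus 110 µM thioflavine S; Material: NS3 helicase fragment of HCV; Measured by: Cy5 fluorescence at 0 and 60 min, beacon hairpin quenching; Read-out basis: percent inhibition from t60/t0 fluorescence ratio; Times: reaction time 60 min, 25 °C; Repeats: single replicate; Compound dosing: single dose, 10.9 µM nominal final, DMSO 0.8% final.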
TAAR1 ag – agonists of human TAAR1; 360,000 compounds, 0.99% hits; activation, % at 3 µM; CHO RD-HGA16 TAAR1, Fluo-8 calcium fluorescence; vehicle wells 0%, saturating PEA agonist 100%;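 active = activation above the mean activation of all test compounds in the run plus 3 SD, cut at about 38% in these data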
Target sequence (Q96RJ0 whole entry, looked up): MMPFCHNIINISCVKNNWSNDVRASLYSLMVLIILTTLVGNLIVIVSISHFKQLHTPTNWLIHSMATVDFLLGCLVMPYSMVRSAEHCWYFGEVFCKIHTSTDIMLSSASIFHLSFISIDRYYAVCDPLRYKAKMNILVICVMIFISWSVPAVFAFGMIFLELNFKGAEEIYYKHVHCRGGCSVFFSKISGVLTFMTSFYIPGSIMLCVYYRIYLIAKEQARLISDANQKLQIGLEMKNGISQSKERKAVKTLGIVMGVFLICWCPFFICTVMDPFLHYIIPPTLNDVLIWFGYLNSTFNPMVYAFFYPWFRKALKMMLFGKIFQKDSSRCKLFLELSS
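System: CHO-derived RD-HGA16 cells with stable Gα16 and human TAAR1. Times: 17-24 h plating, Fluo-8 75 min 37 °C, 30 min RT. Measured by: calcium-sensitive Fluo-8 signal, excitation 470-495, emission 515-575 nm. Read-out basis: % activation relative to PEA EC100 response. Control set: DMSO and PEA EC100. Repeats: no replicates (n 1).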
HCV core dimer – HCV core protein dimerization inhibition. 300,000 compounds, 0.33% hits. inhibition, % at 5 µM. TR-FRET GST/Flag-core106 dimerization, 1536-well;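 active = inhibition above the mean of all tested compounds plus 3 SD, set per screening campaign, cut at about 45% in these data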
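assay system = GST-tagged and Flag-tagged HCV core protein residues 1-106 | controls = unlabelled core106 and no-GST-core106 wells | incubation = compound-protein-antibody incubation 4 h at 22.5 °C | probe or stimulus = Eu donor and XL665 acceptor anti-tag antibodies | read-out = % inhibition based on acceptor/donor emission ratio | signal = TR-FRET 671 and 617 nm emission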
rCAG binder – r(CAG) repeat RNA binding; TO-PRO-1 dye displacement fluorescence; inhibition, % at 3 µM; 370,000 compounds, 1.3% hits; AID 651821;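 active = inhibition above the plate cutoff, the mean of all test compounds on that plate plus 3 SD, cut at about 35% in these data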;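 note: 0% = DMSO alone and 100% = 100 µM mitoxantrone as full dye displacement; higher means more dye released from RNA so lower well fluorescence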
TAAR1 antag – human TAAR1 antagonism | Q96RJ0 | CHO RD-HGA16 TAAR1, Fluo-8 calcium fluorescence, antagonist | inhibition, % at 3 µM | 360,000 compounds, 1.5% hits;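 active = inhibition above a per-plate cutoff, the mean inhibition of test compounds on that plate plus 3 SD, cut at about 49% in these data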;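 note: 0% = DMSO plus EC80 beta-PEA response and 100% = DMSO alone without agonist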
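Test system: hTAAR1-expressing CHO RD-HGA16 cells, Gα16-coupled; Probe or stimulus: EC80 β-phenethylamine stimulus; Compound dosing: single nominal final test compound concentration of 3 µM; Timing: 140 s kinetic read after compound, 140 s after agonist; Signal: Fluo-8 calcium-sensitive fluorescence; Measure: % inhibition of agonist calcium response; Controls: DMSO and EC80 PEA controls.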
Numbers without * were called inactive; x = no result shown. Most compounds without a hit are left out; they make up all but 3.7% or so of the library.

SMILES	NS3 helicase inh	TAAR1 ag	HCV core dimer	rCAG binder	TAAR1 antag
COc1cccc(-c2c(C(=O)N/N=C/c3ccc(C)o3)nnn2-c2nonc2N)c1	5	42*	1	2	27
Cc1onc(-c2ccccc2)c1C(=O)Nc1nc(-c2ccc(F)c(F)c2)cs1	-6	39*	25	0	-2
CCc1ccc(CCNC(=O)OCCCN2CCC3(CCC(c4ccccc4)CC3)C2=O)cc1 (stereo not drawn)	x	x	x	7	x
Cc1ccc(NS(=O)(=O)c2ccc(C3CCCCC3)cc2)cc1	1	14	3	3	59*
Cc1nc(Nc2nc(CSc3ccc(Cl)cc3)cc(=O)[nH]2)nc2ccccc12	4	6	24	8	16
CC(Oc1ccc(Cl)cc1)C(=O)Nc1nccs1 (stereo not drawn)	-5	17	3	-4	3
CCOc1ccc(N2C(=O)CC(SCCN)C2=O)cc1 (stereo not drawn)	2	4	-6	6	-9
O=C(COC(=O)c1ccncc1)Nc1cccc(Cl)c1	7	18	46*	6	-8
CC(=O)Nc1cccc(C(=O)N/N=C/c2ccc(F)cc2)c1	11	1	-3	3	4
CCN(C(=O)[C@@H](C)[C@@H](O)c1ccc2ccccc2c1)c1ccccc1	x	x	x	0	x
O=S1(=O)c2ccc(N3CCCC3)cc2Oc2ccccc2CN1Cc1cn(Cc2ccc(Cl)cc2)nn1	x	x	x	13	x
O=C(NCc1cccs1)c1cc(-c2ccc(O)cc2)on1	29	41*	0	4	1
O=C(N[C@H](c1cccc(Br)c1)[C@@H]1CCCC=C1c1ccccc1)C(F)(F)F	x	0	x	1	12
CS(=O)(=O)Nc1cccc(NC(=O)c2cccc3c(-c4ccc(F)c(F)c4)coc23)c1	x	1	x	13	64*
CCOc1ccc(S(=O)(=O)Nc2cccc(C(=O)N3CC(C)OC(C)C3)c2)cc1 (stereo not drawn)	x	3	2	-2	-18
CCOc1cccc(SCc2noc(C(=O)NCCOC)c2C(=O)O)c1	-1	0	-15	13	4
CC(C)Oc1cc(F)ccc1-c1cc(C(=O)Nc2ccccc2)[nH]n1	x	0	x	1	54*
COc1cc2cc(Br)cc(Br)c2nc1C	-2	3	63*	4	-25
COc1ccc(-c2cc(C(=O)Nc3c(C)n(C)n(-c4ccccc4)c3=O)c3ccccc3n2)cc1OC	-6	17	6	5	55*
COc1ccc(-c2csc(NC(=O)C3CCN(c4ncnc5sc(C)c(C)c45)CC3)n2)cc1OC	x	2	24	12	50*
Cc1ccc(S(=O)(=O)Nn2c(C)ccc2C)cc1	7	2	67*	28	2
Cc1ccc(S(=O)(=O)Nc2cc3c(C(=O)Nc4ccccc4)c(C)oc3c3ccccc23)cc1	7	6	50*	27	25
O=C(Nc1ccc(Cl)cc1)[C@@H]1[C@@H]2C(=O)N(c3ccc4ccccc4c3)C(=O)[C@@H]2[C@H]2C=CC=NN21	9	1	60*	33	3
C=CCN1C(=O)/C(=C/c2ccc(O)c(OC)c2)S/C1=N/c1nccs1	-25	32	-2	35	60*
CC1CCN(CC(=O)N2CCCc3c2c(=O)oc2ccc(OCc4ccccc4)cc32)CC1	-13	2	9	3	1
SMILES	NS3 helicase inh	TAAR1 ag	HCV core dimer	rCAG binder	TAAR1 antag
COc1ccccc1N(C)S(=O)(=O)c1ccc(C(=O)NCC(C)C)cc1	1	7	0	-5	-5
Cc1ccc(-n2nnnc2SCC(=O)Nc2ccc(N3CCN(C)CC3)cc2)c(C)c1	-80	16	-5	-5	6
Cc1ccc(S(=O)(=O)n2ccc(-c3c(-c4ccccc4)noc3C)n2)cc1	x	x	x	-1	x
COc1ccc(Cc2nnc(NC(=O)CSc3ccccc3)s2)cc1OC	2	50*	5	-3	1
COC(=O)[C@]12C[C@H](CC(=O)N3CCN(C(=O)c4ccco4)CC3)C(=O)N(CCc3ccc(OC)c(OC)c3)C1=C[C@H](COCc1ccccc1)O[C@@H]2C	x	x	x	3	x
Cc1cccc(NC(=O)Nc2nc3ncccn3c2-c2ccccc2)c1	x	x	x	0	x
C=CCn1c(SCC(=O)Nc2ccc(F)cc2)nc2cc(C(=O)O)ccc2c1=O	-1	6	2	16	20
Nn1c(SCC(=O)Nc2nccs2)nnc1-c1cc(-c2ccccc2)n[nH]1	x	x	x	3	x
CCN(CC)C(=S)SSC(=S)N(CC)CC	-15	47*	-1	1	32
Cc1cccc(N2CCN(C(=O)C3CCN(c4nnc(-n5cccc5)s4)CC3)CC2C)c1 (stereo not drawn)	4	7	12	-2	49*
CCCNS(=O)(=O)c1cccc(C(=O)OCc2cc(=O)oc3cc(OC)ccc23)c1	5	9	29	9	52*
O=C(COC(=O)c1cc(Br)ccc1O)Nc1ccc2c(c1)OCCO2	x	14	-1	6	51*
CCCCCCSc1cccc(-c2nc3cc(C)ccn3c2NCc2ccccc2)c1	x	1	-8	3	-26
O=C(O)C1Nc2c(Cl)cc(Cl)c(Cl)c2C2C=CCC12 (stereo not drawn)	57*	2	43	32	-6
Cc1cccc(C(=O)NNC(=O)c2cc3cc4ccccc4nc3s2)c1	0	5	25	7	18
COC(=O)[C@]12C[C@H](CC(=O)NCC3CCCCC3)C(=O)N(CCC3=CCCCC3)C1=C[C@H](C1CCCC1)O[C@@H]2C	x	x	x	8	x
O=c1[nH]c(=O)n(Cc2ccco2)c2c1C(C(F)(F)F)(C(F)(F)F)N=C(C1CCCCC1)N2	4	-1	-2	-4	15
CCN(c1cccc(C)c1)S(=O)(=O)c1ccc2c3c(cccc13)C(=O)N2	-3	10	-7	12	54*
C[C@H]1COc2c3ccccc3nn21	x	x	x	3	x
Cc1ccc(NC(=O)c2cc(-c3cccc(O)c3)on2)cc1C	-6	4	-5	10	52*
C/C(=N/NS(=O)(=O)c1ccc(Br)cc1)c1ccc(NC(=O)c2ccc(C)o2)cc1	1	38*	9	12	11
CC(=NNc1nc2ccccc2s1)c1ncccn1	x	49*	x	1	74*
Cc1ccc(-c2cc(C(=O)NCc3ccco3)c3ccccc3n2)s1	10	10	47*	13	9
COc1ccc(NC(=O)CN(C)C(=O)c2cc(-c3ccco3)nc3ccccc23)cc1	x	13	61*	33	36
O=C(CN1CCOCC1)Nc1scc2c1c(=O)oc1ccccc12	9	16	4	4	53*
COC(=O)[C@]12C[C@H](CC(=O)NCc3cccc4ccccc34)C(=O)N(CCc3ccc(OC)c(OC)c3)C1=C[C@H](COCc1ccccc1)O[C@@H]2C	x	x	x	11	x
COC(=O)c1cc2c(c3c4cc(F)ccc4n(S(=O)(=O)c4cccc(C)c4)c13)C(=O)N(Cc1ccc(N(C)C)cc1)C2	x	-1	x	11	-9
Cc1nnc(N2C(=O)C(O)=C(C(=O)c3ccco3)C2c2cccc([N+](=O)[O-])c2)s1 (stereo not drawn)	5	0	4	4	-11
CCN1/C(=C/C(C)=O)Sc2ccc(OC)cc21	-1	2	-4	2	-14
c1ccc(Nc2nc(NCC3CCCO3)c3ccccc3n2)cc1 (stereo not drawn)	-36	52*	-1	5	3

Screens deposited in PubChem BioAssay by The Scripps Research Institute Molecular Screening Center.
